In brackets after ≈: the same amount, converted by molar mass.

We go through four compounds from ChEMBL document CHEMBL1154887, “Pycnanthulignenes A-D, antimicrobial cyclolignene derivatives from the roots of Pycnanthus angolensis” (2010).

For experiment [1], the system named is Klebsiella pneumoniae. The experiment can be described thus: Antibacterial activity against beta ampicillin resistant Klebsiella pneumoniae LMP 803 after 24 hrs by microbroth dilution method. Format: functional. The method in brief:
(§1)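 For MMC, wells with no colour change after the INT step of the microbroth dilution assay were subcultured onto MHA agar and incubated at 37 °C for 24 h. MMC is the lowest concentration giving no growth after subculture. The assay was repeated three times.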
(In general: In broth dilution the organism is exposed to a series of concentrations in liquid medium.)

For experiment [2], the system named is Microsporum audouinii. The experiment can be described thus: Antifungal activity against Microsporum audouinii LMP 725D after 24 hrs by microbroth dilution method. Format: functional. The method in brief: (§2)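 Minimal microbicidal concentration taken after the microbroth dilution MIC assay. MMC is the lowest concentration giving no growth after subculture.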

In experiment [3] the test system is Pseudomonas aeruginosa. In words: Antibacterial activity against beta carbenicillin resistant Pseudomonas aeruginosa LMP 804 after 24 hrs by microbroth dilution method. Format: functional. The method in brief: as §1
For experiment [4], the system named is Escherichia coli. The experiment can be described thus: Antibacterial activity against beta lactamase positive Escherichia coli LMP 701 after 24 hrs by microbroth dilution method. Format: functional. The method in brief:
as §2

The subject of experiment [5] is Escherichia coli. In words: Antibacterial activity against beta lactamase positive Escherichia coli LMP 701 after 30 mins by microbroth dilution method. Format: functional. The gist of the method:
(§3)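 Microbroth dilution, run three times. After incubation, 0.2 mg/mL p-iodonitrotetrazolium chloride was added and plates were held 30 min at 37 °C. Viable cells reduce the yellow dye to pink. MIC is the lowest concentration that prevented the colour change and gave complete growth inhibition.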

The subject of experiment [6] is Microsporum audouinii. In words: Antifungal activity against Microsporum audouinii LMP 725D after 30 mins by microbroth dilution method. Format: functional. The method in brief: as §3
Experiment [7] deals with Candida albicans. In words: Antifungal activity against Candida albicans LMP 709U […] by microbroth dilution method. Format: functional. The gist of the method:
as §3

Experiment [8] has as its system Shigella dysenteriae. The experiment can be described thus: Antibacterial activity against beta lactamase positive Shigella dysenteriae LMP 606 after 24 hrs by microbroth dilution method. Format: functional. The method in brief: as §1
The test system of experiment [9] is Candida albicans. The experiment can be described thus: Antifungal activity against Candida albicans LMP 709U after 24 hrs by microbroth dilution method. Format: functional. The gist of the method:
as §2

The subject of experiment [10] is Staphylococcus aureus. The experiment can be described thus: Antibacterial activity against methicillin-resistant Staphylococcus aureus LMP 805 after 24 hrs by microbroth dilution method. Format: functional. The method in brief: as §1
The subject of experiment [11] is Salmonella enterica. The experiment can be described thus: Antibacterial activity against chloramphenicol-resistant Salmonella typhi LMP 706 after 30 mins by microbroth dilution method. Format: functional, Salmonella enterica subsp. enterica serovar Typhi. The method in brief: (§4)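 Microbroth dilution MIC, done in three independent repeats. After incubation, 0.2 mg/mL p-iodonitrotetrazolium chloride was added and plates were held at 37 °C for 30 min. Viable cells reduce the yellow dye to pink.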

For experiment [12], the system named is Klebsiella pneumoniae. In words: Antibacterial activity against beta ampicillin resistant Klebsiella pneumoniae LMP 803 after 30 mins by microbroth dilution method. Format: functional. The method in brief: as §4
The subject of experiment [13] is Staphylococcus aureus. In words: Antibacterial activity against methicillin-resistant Staphylococcus aureus LMP 805 after 30 mins by microbroth dilution method. Format: functional. The method in brief:
as §4

Experiment [14] has as its system Pseudomonas aeruginosa. In words: Antibacterial activity against beta carbenicillin resistant Pseudomonas aeruginosa LMP 804 after 30 mins by microbroth dilution method. Format: functional. The method in brief:
as §4

Experiment [15] has as its system Shigella dysenteriae. In words: Antibacterial activity against beta lactamase positive Shigella dysenteriae LMP 606 after 30 mins by microbroth dilution method. Format: functional. The gist of the method: as §4
Experiment [16] relates to Citrobacter freundii. In words: Antibacterial activity against chloramphenicol-resistant Citrobacter freundii LMP 802 after 30 mins by microbroth dilution method. Format: functional. The gist of the method: as §4
Experiment [17] has as its system Citrobacter freundii. The experiment can be described thus: Antibacterial activity against chloramphenicol-resistant Citrobacter freundii LMP 802 after 24 hrs by microbroth dilution method. Format: functional. The gist of the method:
as §1

For experiment [18], the system named is Salmonella enterica. In words: Antibacterial activity against chloramphenicol-resistant Salmonella typhi LMP 706 after 24 hrs by microbroth dilution method. Format: functional, Salmonella enterica subsp. enterica serovar Typhi. The gist of the method:
as §1

[19] abbreviates: Salmonella enterica subsp. enterica serovar Typhi.

As for `COc1cc2c(cc1OC)[C@H](c1ccc(O)cc1)[C@@H](C)C(C)=C2` [PYCNANTHULIGNENE A], the MMC is above 78.12 µg/mL in experiment [1]; 78.12 µg/mL in experiment [2]; above 78.12 µg/mL in [3]; 39.1 µg/mL in [4]; 78.1 µg/mL in [8]; 39.06 µg/mL in experiment [9]. In [10], this compound showed an MMC of 19.53 µg/mL. Besides, the MIC (in general, the least concentration at which growth counts as inhibited) in experiment [5] (LMP 701, 0.5 h) stood at 19.5 µg/mL (≈ 62.8 µM); in [6] (0.5 h) it was 39.1 µg/mL (≈ 126 µM); in experiment [7], 19.5 µg/mL (≈ 62.9 µM); in experiment [11] (LMP 706, 0.5 h) it was 19.5 µg/mL (≈ 62.9 µM); in experiment [12] (LMP 803, 0.5 h), 78.1 µg/mL (≈ 252 µM); in experiment [13] (LMP 805, 0.5 h) it was 9.76 µg/mL (≈ 31.4 µM). In addition, the MIC was 78.1 µg/mL (≈ 252 µM) in [14] (LMP 804, 0.5 h); 39.1 µg/mL (≈ 126 µM) in experiment [15] (LMP 606, 0.5 h); 39.1 µg/mL (≈ 126 µM) in [16] (LMP 802, 0.5 h).

On to `COc1ccc(-c2c(C)c(C)cc3cc4c(cc23)OCO4)cc1` [PYCNANTHULIGNENE C], for which the MMC is above 78.1 µg/mL in [1]; 78.1 µg/mL in [2]; above 78.12 µg/mL in [3]; 78.1 µg/mL in experiment [4]; 78.12 µg/mL in experiment [17]; above 78.1 µg/mL in experiment [8]. In addition, the MMC in [9] was 39.06 µg/mL; in experiment [10], 39.1 µg/mL; in [18], 78.12 µg/mL. The MIC in [5] (LMP 701, 0.5 h) was determined as 19.5 µg/mL (≈ 63.7 µM); in [6] (0.5 h), 39.1 µg/mL (≈ 127 µM); in experiment [7] it was 19.5 µg/mL (≈ 63.7 µM); in [11] (LMP 706, 0.5 h), 39.1 µg/mL (≈ 127 µM); in [12] (LMP 803, 0.5 h) it was 78.1 µg/mL (≈ 255 µM); in experiment [13] (LMP 805, 0.5 h), 19.5 µg/mL (≈ 63.7 µM). Also, the MIC in experiment [14] (LMP 804, 0.5 h) was above 78.1 µg/mL; in [15] (LMP 606, 0.5 h), 39.1 µg/mL (≈ 128 µM); in experiment [16] (LMP 802, 0.5 h) it was 39.1 µg/mL (≈ 127 µM).

With GENTAMICIN, the MIC in experiment [5] is 4.88 µg/mL; in [6], 4.88 µg/mL; in experiment [11] (setting [19]), 9.76 µg/mL; in experiment [12], 19.5 µg/mL; in experiment [13] it was 4.88 µg/mL; in experiment [14] it was above 9.76 µg/mL. In addition, the MIC in experiment [15] and in experiment [16] was 4.88 µg/mL each time.

Take NYSTATIN: the MMC turned out to be 19.5 µg/mL in experiment [1]; 9.8 µg/mL in experiment [2]; 19.5 µg/mL in [3]; 9.8 µg/mL in [4]; 9.8 µg/mL in [17]; 9.8 µg/mL in experiment [8]. The MMC amounted to 9.8 µg/mL in experiment [9] and 19.5 µg/mL in [18] (setting [19]).
